According to ChEMBL document CHEMBL3526151, “Reversible disulfide formation of the glutamate carboxypeptidase II inhibitor E2072 results in prolonged systemic exposures in vivo” (Drug Metab Dispos, 2012):

Key:
[1] = AUC(0 to infinity) in Sprague-Dawley rat at 0.1 mg/kg, iv administered as bolus injection measured under fasted conditions by LC-MS/MS analysis; type: ADME, organism-based; parameters: time infinity, dose 0.1 mg/kg, route intravenous; settings: plasma
Procedure, shortened: (§1)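 Male Sprague-Dawley rats (280–330 g), jugular vein cannulated, fasted overnight until 4 h post-dose. Single tail-vein bolus of 0.1, 1, 10 or 30 mg/kg in 50 mM HEPES buffered saline, pH 7.4. Blood drawn 0–24 h into heparin tubes containing NEM. Plasma quantified by LC-MS/MS after NEM derivatization. Noncompartmental analysis: AUClast by linear trapezoidal rule, Cl = dose/AUC0-∞. Mean ± S.D., n = 4–9.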

[2] = Half life in Sprague-Dawley rat at 0.1 mg/kg, po administered via gavage measured under fasted conditions by LC-MS/MS analysis; type: ADME, organism-based; parameters: dose 0.1 mg/kg, route oral; settings: in vivo
[3] = Apparent volume of distribution in Sprague-Dawley rat at 10 mg/kg, po administered via gavage measured under fasted conditions by LC-MS/MS analysis; type: ADME, organism-based; parameters: dose 10 mg/kg, route oral; settings: in vivo
Procedure, shortened: (§2)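 Fasted male Sprague-Dawley rats (280–330 g) received 0.1, 1, 10 or 30 mg/kg by oral gavage in 50 mM HEPES buffered saline, pH 7.4. Blood drawn at 0.25–24 h into heparin/NEM tubes; plasma analyzed by LC-MS/MS. Cmax taken as observed. AUC by linear trapezoidal rule with extrapolation by λz. Cl/F and Vd/F reported. Mean ± S.D., n = 4–9.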

[4] = Clearance in Sprague-Dawley rat at 30 mg/kg, iv administered as bolus injection measured under fasted conditions by LC-MS/MS analysis; type: ADME, organism-based; parameters: dose 30 mg/kg, route intravenous; settings: in vivo; procedure, shortened: as §1
[5] = Cmax in Sprague-Dawley rat plasma at 10 mg/kg, po administered as single dose by LC-MS/MS analysis; type: ADME, organism-based; parameters: dose 10 mg/kg, route oral
Procedure, shortened: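 Male Sprague-Dawley rats were dosed orally with 10 mg/kg/day, either once or daily for 5 days; n = 4 per group. Blood was taken by cardiac puncture and liver, kidney, brain and sciatic nerve were collected at 0–8 h post-dose. Tissues were homogenized in PBS containing NEM at equal volume per gram. NEM-derivatized analyte was extracted with methanol and quantified by LC-MS/MS (1–5000 ng/ml). Cmax is the observed value.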

[6] = Phase 1 metabolic stability in mouse liver microsomes assessed as compound remaining at 10 uM measured for 1 hr by LC-MS/MS analysis; type: ADME; settings: read-out: Stability
Procedure, shortened: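 Liver microsomes (0.5 mg/ml) were incubated with 10 µM compound (final) in 100 mM potassium phosphate, pH 7.4. An NADPH-regenerating system was present: 1.3 mM NADPH, 3.3 mM glucose 6-phosphate, 3.3 mM MgCl2, 0.4 U/ml G6PDH and 50 µM sodium citrate. Runs were in duplicate, with samples taken up to 1 h and quenched with acetonitrile containing internal standard. Loss of compound was followed by LC-MS/MS.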

[7] = Volume of distribution in Sprague-Dawley rat at 10 mg/kg, iv by LC-MS/MS analysis; type: ADME, organism-based; parameters: dose 10 mg/kg, route intravenous; settings: in vivo
[8] = Protein binding in Sprague-Dawley rat serum at 10 uM after 1 hr by LC-MS/MS analysis; type: ADME, cell-free; settings: read-out: PB (converted)
Procedure, shortened: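 Serum from the named species spiked to 10 μM and held 1 h at 37°C, then ultrafiltered through a 5000 Da cutoff device (45 min, 37°C, 1800g). Filtrate and unfiltered serum extracted and measured by LC-MS/MS; % bound = 100 − (Cu/Cs × 100).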

[9] = Elimination half life in cynomolgus monkey at 5 mg/kg, iv administered as bolus injection by LC-MS/MS analysis; type: ADME, organism-based, Macaca fascicularis; parameters: dose 5 mg/kg, route intravenous; settings: in vivo, read-out: beta t1/2 (converted)
Procedure, shortened: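 Cynomolgus monkeys (n = 3) received a nominal 5 mg/kg dose in 50 mM HEPES, TCEP-treated to prevent disulfide formation. Dosing was either an IV bolus via cephalic or saphenous vein or oral. Arterial cannula blood was collected into NEM-containing heparinized tubes for up to 9 days and analyzed by LC-MS/MS. Noncompartmental analysis gave t1/2 = 0.693/λz and F% = dose-normalized mean AUCinf p.o./i.v. ×100.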

[10] = Phase 2 metabolic stability in human liver microsomes assessed as compound remaining at 10 uM measured for 1 hr by LC-MS/MS analysis; type: ADME; settings: read-out: Stability
Procedure, shortened: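 For glucuronidation, compound was preincubated at 37°C in 50 mM Tris-HCl, pH 7.5, with 0.5 mg/ml liver microsomes, 8 mM MgCl2 and 25 µg/ml alamethicin. Reactions were started in duplicate with 2 mM UDPGA (final). Samples were taken up to 1 h, quenched with acetonitrile containing internal standard, and compound disappearance was measured by LC-MS/MS.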

[11] = Tmax in Sprague-Dawley rat at 30 mg/kg, po administered via gavage measured under fasted conditions by LC-MS/MS analysis; type: ADME, organism-based; parameters: dose 30 mg/kg, route oral; settings: in vivo
Procedure, shortened: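 Jugular-cannulated male Sprague-Dawley rats, 280–330 g, fasted overnight to 4 h post-dose. Single dose in 50 mM HEPES-buffered saline pH 7.4, by oral gavage or as tail-vein i.v. bolus. Blood into heparin/NEM tubes at 0–24 h. Plasma measured by LC-MS/MS; noncompartmental analysis; Tmax observed; Vd = dose/(AUCinf·λz).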

[12] = Volume of distribution in cynomolgus monkey at 5 mg/kg, iv administered as bolus injection by LC-MS/MS analysis; type: ADME, organism-based, Macaca fascicularis; parameters: dose 5 mg/kg, route intravenous; settings: in vivo
Procedure, shortened: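 Monkey i.v. bolus at 5 mg/kg nominal (n=3), TCEP-treated HEPES solution, via cephalic or saphenous vein. Arterial blood into NEM tubes over 9 days. Plasma measured by LC-MS/MS; Vd = dose/(AUCinf·λz).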

Rattus norvegicus [13] = assay: AUC(0 to infinity) in Sprague-Dawley rat at 0.1 mg/kg, po administered via gavage measured under fasted conditions by LC-MS/MS analysis; type: ADME, organism-based, Plasma; parameters: time infinity, dose 0.1 mg/kg, route oral; settings: in vivo; procedure, shortened: as §2
Rattus norvegicus [14] = assay: Analgesic activity in Sprague-Dawley rat chronic constriction injury model assessed as change in paw withdrawal latency at 10 mg/kg/day, po measured 7 days after drug treatment cessation (reference value: -2.68 +/-0.43 s); type: functional
[15] = Cmax in Sprague-Dawley rat at 0.1 mg/kg, po administered via gavage measured under fasted conditions by LC-MS/MS analysis; type: ADME, organism-based; parameters: dose 0.1 mg/kg, route oral; settings: in vivo; procedure, shortened: as §2
Rattus norvegicus [16] = assay: Elimination half life in Sprague-Dawley rat at 10 mg/kg, iv by LC-MS/MS analysis; type: ADME, organism-based; parameters: dose 10 mg/kg, route intravenous; settings: in vivo
Procedure, shortened: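 Male Sprague-Dawley rats received a single IV dose of either 10 mg/kg parent drug (n = 6) or 5 mg/kg homodisulfide (n = 5), in 50 mM HEPES-buffered saline, pH 7.4. Blood was collected into NEM-containing heparinized tubes for up to 7 days. Parent drug and homodisulfide in plasma were quantified by LC-MS/MS. Terminal t1/2β was calculated as 0.693/λz.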

[17] = Apparent oral clearance in Sprague-Dawley rat at 1 mg/kg, po administered via gavage measured under fasted conditions by LC-MS/MS analysis; type: ADME, organism-based; parameters: dose 1 mg/kg, route oral; settings: in vivo; procedure, shortened: as §2
[18] = Cmax in Sprague-Dawley rat at 30 mg/kg, po administered via gavage measured under fasted conditions by LC-MS/MS analysis; type: ADME, organism-based; parameters: dose 30 mg/kg, route oral; settings: in vivo; procedure, shortened: as §2
[19] = Apparent volume of distribution in Sprague-Dawley rat at 0.1 mg/kg, po administered via gavage measured under fasted conditions by LC-MS/MS analysis; type: ADME, organism-based; parameters: dose 0.1 mg/kg, route oral; settings: in vivo; procedure, shortened: as §2
[20] = AUC(0 to infinity) in Sprague-Dawley rat at 30 mg/kg, iv administered as bolus injection measured under fasted conditions by LC-MS/MS analysis; type: ADME, organism-based; parameters: time infinity, dose 30 mg/kg, route intravenous; settings: plasma; procedure, shortened: as §1

AUC(0-inf) [1]: 1970 ng·h/mL
half-life [2]: 9.33 h
Vd/F [3]: 1.44 L/kg
clearance [4]: 3 mL/min/kg
Cmax [5]: 4920 ng/mL
remaining at 1 h, 10 µM [6]: > 90%
Vd [7]: 19 L/kg
fraction unbound at 1 h, 10 µM [8]: 0.025
half-life [9]: 23 h
remaining at 1 h, 10 µM [10]: > 90%
Tmax [11]: 1.43 h
Vd [12]: 0.72 L/kg
AUC (Rattus norvegicus [13]): 605 ng·h/mL
Cmax [15]: 62.6 ng/mL
beta t1/2 (Rattus norvegicus [16]): 105 h
CL/F [17]: 5.5 mL/min/kg
Cmax [18]: 13000 ng/mL
Vd/F [19]: 2.98 L/kg
AUC(0-inf) [20]: 204000 ng·h/mL
SMILES: O=C(O)c1cccc(-c2cccc(CCS)c2C(=O)O)c1
Time (Rattus norvegicus [14]): -1.53 s
